Consider twelve compounds from ChEMBL document CHEMBL1126582, “Symmetry-based inhibitors of HIV protease. Structure-activity studies of acylated 2,4-diamino-1,5-diphenyl-3-hydroxypentane and 2,5-diamino-1,6-diphenylhexane-3,4-diol” (J Med Chem, 1993).

Data set [1] has as its system Human immunodeficiency virus 1. Briefly: Compound was tested in vitro for inhibition of cytopathic effect of HIV-1 3B in MT-4 lymphocytes. It is filed as functional, organism-based. The procedure, abridged: (§1)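 MT-4 lymphocytes were infected with HIV-1 3B at an MOI of either 0.001 or 0.032 tissue culture infective dose per cell. EC50 is the concentration preventing 50% of viral cytopathic effect, from a single triplicate assay. No effect means no activity up to 100 μM or up to the cytotoxic concentration.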
For orientation: Cytopathic effects are the visible damage that an infection or toxin causes in cultured cells.

Data set [2] has as its target Human immunodeficiency virus type 1 protease (Human immunodeficiency virus 1, UniProt Q72874). Briefly: Inhibition of purified recombinant HIV-1 protease in a fluorogenic assay. The procedure, abridged:
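Purified recombinant HIV-1 protease, with cleavage of the fluorogenic substrate DABCYL-[…]-Pro-Ile-Val-Gln-EDANS as read-out. Value is the inhibitor concentration giving 50% inhibition of protease activity.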

Data set [3] is described as follows: In vitro for cytotoxicity in MT-4 lymphocytes in the absence of HIV infection. It is filed as cell-based, MT4. Conditions: human. The procedure, abridged:
(§2)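 Uninfected MT-4 lymphocytes were cultured with compound. CC50 is the concentration at which 50% of cells remain viable.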

The nature of data set [4]: Estimated solubility (buffer pH 7.4). It is filed as ADME. Conditions: read-out: S. Summed up:
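Solubility was estimated in pH 7.4 phosphate buffer.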

Data set [5] concerns Human immunodeficiency virus 1. Briefly: In vitro for inhibition of cytopathic effect of HIV-1 3B in MT-4 lymphocytes. It is filed as functional, organism-based. Summed up:
as §1

The subject of the next data set is MT4. Briefly: In vitro for cytotoxicity in MT-4 lymphocytes in the absence of HIV infection. It is filed as functional. Conditions: Homo sapiens. Summed up: as §2

The structures appear in SMILES notation. Converted amounts (≈) assume the structure as drawn.

For orientation: EC50 means the concentration at which the effect is half-maximal. Usually IC50 stands for the concentration that inhibits the measured activity by half. In general, CC50 refers to the concentration at which the toxic effect on the cells reaches its halfway point. Higher therefore signals lower toxicity to the cells. As to `CC(C)[C@H](NC(=O)CCc1cccnc1)C(=O)N[C@@H](Cc1ccccc1)C(O)[C@H](Cc1ccccc1)NC(=O)[C@H](NC(=O)CCc1cccnc1)C(C)C` (stereo partly drawn), in data set [1], the half-maximal effective concentration (EC50) stood at 10 µM. In data set [2], the IC50 was 22 nM. This compound displayed a CC50 in data set [3] of 55 µM.
Regarding `CC(C)[C@H](NC(=O)N(C)Cc1cscn1)C(=O)N[C@@H](Cc1ccccc1)[C@@H](O)[C@H](O)[C@H](Cc1ccccc1)NC(=O)[C@H](NC(=O)N(C)Cc1cscn1)C(C)C`, the IC50 in data set [2] was < 1 nM. For the same compound, the solubility in data set [4] is 159 µg/mL (≈ 197 µM). This compound also displayed an EC50 in data set [5] of 190 nM. In the data set with MT4, the CC50 was > 100 µM.
In turn, `CC(C)[C@H](NC(=O)N1CCN(Cc2ccccc2)CC1)C(=O)N[C@@H](Cc1ccccc1)[C@@H](O)[C@@H](O)[C@H](Cc1ccccc1)NC(=O)[C@H](NC(=O)N1CCN(Cc2ccccc2)CC1)C(C)C` gave an EC50 in data set [1] of 4.3 µM. The IC50 in data set [2] was 7.8 nM. The solubility in data set [4] is 9 µg/mL (≈ 9.96 µM). In addition, in data set [3], half-maximal cytotoxicity (CC50) was put at 17 µM.
Regarding `CC(C)[C@H](NS(=O)(=O)CCc1ccccn1)C(=O)N[C@@H](Cc1ccccc1)[C@@H](O)[C@H](O)[C@H](Cc1ccccc1)NC(=O)[C@H](NS(=O)(=O)CCc1ccccn1)C(C)C`, in data set [1], the EC50 is 1.5 µM. In data set [2], the IC50 is < 1 nM. Moreover, the CC50 in data set [3] was > 100 µM.
With `CC(C)[C@H](NC(=O)OCc1ccncc1)C(=O)N[C@@H](Cc1ccccc1)[C@@H](O)[C@@H](O)[C@H](Cc1ccccc1)NC(=O)[C@H](NC(=O)OCc1ccncc1)C(C)C`, the half-maximal inhibitory concentration (IC50) in data set [2] amounted to 1.7 nM. Further, the solubility in data set [4] was 55 µg/mL (≈ 71.5 µM). In data set [5], this compound came in with a half-maximal effective concentration (EC50) of 610 nM. The cytotoxic concentration (CC50) with MT4 was > 100 µM.
Compound `CC(C)[C@H](NS(=O)(=O)CCc1ccncc1)C(=O)N[C@@H](Cc1ccccc1)[C@@H](O)[C@H](O)[C@H](Cc1ccccc1)NC(=O)[C@H](NS(=O)(=O)CCc1ccncc1)C(C)C` yielded an EC50 in data set [1] of 16 µM. Besides, in data set [2], the IC50 turned out to be 24 nM. In addition, the solubility in data set [4] is 32 µg/mL (≈ 38.2 µM). Moreover, the half-maximal cytotoxic concentration (CC50) in data set [3] was > 100 µM.
`CC(C)[C@H](NC(=O)N1CCOCC1)C(=O)N[C@@H](Cc1ccccc1)[C@H](O)[C@H](O)[C@H](Cc1ccccc1)NC(=O)[C@H](NC(=O)N1CCOCC1)C(C)C` gave an EC50 in data set [1] of 88 µM. The IC50 in data set [2] was 43 nM. Moreover, in data set [3], the CC50 is > 100 µM.
On to `CC(C)[C@H](NC(=O)N(C)Cc1nccs1)C(=O)N[C@@H](Cc1ccccc1)[C@H](O)[C@@H](O)[C@H](Cc1ccccc1)NC(=O)[C@H](NC(=O)N(C)Cc1csc(N)n1)C(C)C`, for which, in data set [1], the EC50 is 1.6 µM. In addition, in data set [2], the IC50 was < 1 nM. Besides, the solubility in data set [4] was 196 µg/mL (≈ 238 µM). Also, the CC50 in data set [3] is > 100 µM.
For the compound `CC(C)[C@H](NC(=O)N(C)Cc1ccccn1)C(=O)N[C@@H](Cc1ccccc1)[C@H](O)[C@@H](O)[C@H](Cc1ccccc1)NC(=O)[C@H](NC(=O)N(C)Cc1cscn1)C(C)C`, the IC50 in data set [2] is < 1 nM. In data set [4], the solubility is 1 µg/mL (≈ 1.25 µM). In data set [5], the EC50 turned out to be 200 nM. Moreover, the CC50 with MT4 was > 100 µM.
As to `CC(C)[C@H](NC(=O)CCc1cccnc1)C(=O)N[C@@H](Cc1ccccc1)[C@@H](O)[C@@H](O)[C@H](Cc1ccccc1)NC(=O)[C@H](NC(=O)CCc1cccnc1)C(C)C`, the 50% effective concentration (EC50) in data set [1] stood at 9.5 µM. The IC50 in data set [2] turned out to be 1.5 nM. The CC50 in data set [3] was > 100 µM.
The corresponding values for `CC(C)[C@H](NC(=O)CCc1ccccn1)C(=O)N[C@@H](Cc1ccccc1)C(O)[C@H](Cc1ccccc1)NC(=O)[C@H](NC(=O)CCc1ccccn1)C(C)C` (stereo partly drawn) are 2.2 µM, 12 nM and > 100 µM.
Regarding `CC(C)[C@H](NC(=O)N(C)CCc1ccccn1)C(=O)N[C@@H](Cc1ccccc1)[C@@H](O)[C@@H](O)[C@H](Cc1ccccc1)NC(=O)[C@H](NC(=O)N(C)CCc1ccccn1)C(C)C`, the IC50 in data set [2] was 22 nM. Also, in data set [4], the solubility was 355 µg/mL (≈ 431 µM). In data set [5], this compound yielded an EC50 of 13000 nM. In the data set on MT4, the CC50 is > 100 µM.
